Assay results taken from ChEMBL document CHEMBL1136227, “Regulation of gene expression by synthetic dimerizers with novel specificity” (Bioorg Med Chem Lett, 2003).

Assays:
[1] = target: Peptidyl-prolyl cis-trans isomerase FKBP1A (Homo sapiens, UniProt P62942, F36V); experiment: Inhibition of binding to Phe36Val (F36V) mutant of FK506 binding protein 12
How it was run: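 Fluorescence polarization competition assay with F36V-FKBP12, testing monomeric FKBP ligands. IC50 = monomer concentration reducing probe binding by 50%.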

HT-1080 [2] = experiment: (§1) Compound was induced transcription stably transfected with constructs encoding separate DNA-binding domain and activation domain proteins in HT1080 human fibrosarcoma cells; format: functional, cell-based
How it was run: (§2)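 HT1080 human fibrosarcoma cells, transiently or stably transfected with separate DNA-binding domain and activation domain fusions, each carrying three tandem F36V-FKBP copies, plus a SEAP reporter responsive to the reconstituted factor. Dimerizer titrated; secreted SEAP measured. EC50 = dimerizer concentration giving 50% of peak SEAP expression; peak level also expressed relative to a reference dimerizer.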

HT-1080 [3] = experiment: (§3) Compound was induced transcription in transiently transfected with constructs encoding separate DNA-binding domain and activation domain proteins in HT1080 human fibrosarcoma cells; format: functional; how it was run: as §2
HT-1080 [4] = experiment: as §1; format: functional; how it was run: as §2
HT-1080 [5] = experiment: as §3; format: functional, cell-based; how it was run: as §2
HT-1080 [6] = experiment: Compound was induced transcription stably transfected with constructs encoding separate DNA-binding domain and activation domain proteins in HT1080 human fibrosarcoma cells; No induction; format: functional, cell-based; how it was run: as §2
HT-1080 [7] = experiment: Compound was induced transcription stably transfected with constructs encoding separate DNA-binding domain and activation domain proteins in HT1080 human fibrosarcoma cells;No induction; format: functional, cell-based; how it was run: as §2

Chain of Peptidyl-prolyl cis-trans isomerase FKBP1A (P62942 2-108 F37V limits assumed): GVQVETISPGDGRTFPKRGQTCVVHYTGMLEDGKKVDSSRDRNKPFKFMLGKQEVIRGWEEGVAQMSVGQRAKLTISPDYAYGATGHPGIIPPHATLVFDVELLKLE

Row | SMILES | IC50 [1] | EC50 (HT-1080 [5]) | Expression (HT-1080 [3]) | further results
1 | COc1ccc(CC[C@@H](OC(=O)[C@@H]2CCCCN2C(=O)[C@@H](C)c2cc(OC)c(OC)c(OC)c2)c2cccc(OCC(=O)O)c2)cc1OC | 8.2 nM | – | – | –
2 | CCC(CC)NC(=O)N1CCCC[C@H]1C(=O)O[C@H](CCc1ccc(OC)c(OC)c1)c1cccc(OCC(=O)O)c1 | 64 nM | – | – | –
3 | CC[C@H](C(=O)N1CCCC[C@H]1C(=O)O[C@H](CCc1cccnc1)c1cccc(OCC(=O)O)c1)c1cc(OC)c(OC)c(OC)c1 | 15 nM | – | – | –
4 | CC[C@H](C(=O)N1CCCC[C@H]1C(=O)O[C@H](CCc1cccnc1)c1cccc(OCC(=O)NCCNC(=O)COc2cccc([C@@H](CCc3cccnc3)OC(=O)[C@@H]3CCCCN3C(=O)[C@@H](CC)c3cc(OC)c(OC)c(OC)c3)c2)c1)c1cc(OC)c(OC)c(OC)c1 | – | 82 nM | 29% | EC50 (HT-1080 [6]): No induction
5 | CC[C@H](C(=O)N1CCCC[C@H]1C(=O)O[C@H](CCc1ccccc1)c1cccc(OCC(=O)O)c1)c1cc(OC)c(OC)c(OC)c1 | 5.5 nM | – | – | –
6 | CCC(C)(C)C(=O)C(=O)N1CCCC[C@H]1C(=O)O[C@H](CCc1ccc(OC)c(OC)c1)c1cccc(OCC(=O)O)c1 | 44 nM | – | – | –
7 | CC[C@H](C(=O)N1CCCC[C@H]1C(=O)O[C@H](CCc1ccc(OC)c(OC)c1)c1cccc(OCC(=O)O)c1)c1ccc2c(c1)OCO2 | 26 nM | – | – | –
8 | CO[C@H]1C[C@@H](C)C/C(C)=C/[C@@H](C/C=C/CC2/C=C(\C)C[C@H](C)C[C@H](OC)[C@H]3O[C@@](O)(C(=O)C(=O)N4CCCCC4C(=O)O[C@H](/C(C)=C/[C@@H]4CC[C@@H](O)[C@H](OC)C4)[C@H](C)[C@@H](O)CC2=O)[C@H](C)C[C@H]3OC)C(=O)C[C@H](O)[C@@H](C)[C@@H](/C(C)=C/[C@@H]2CC[C@@H](O)[C@H](OC)C2)OC(=O)C2CCCCN2C(=O)C(=O)C2O[C@H]1[C@H](OC)C[C@H]2C (some centres undefined) | – | 189 nM | 39% | EC50 (HT-1080 [6]): No induction
9 | CC[C@@H]1/C=C(\C)C[C@H](C)C[C@H](OC)[C@H]2OC(C(=O)C(=O)N3CCCCC3C(=O)O[C@H](/C(C)=C/[C@@H]3CC[C@@H](O)[C@H](OC)C3)[C@H](C)[C@@H](O)CC1=O)[C@H](C)C[C@H]2OC (some centres undefined) | 12 nM | – | – | –
10 | CC[C@H](C(=O)N1CCCC[C@H]1C(=O)O[C@H](CCc1ccc(OC)c(OC)c1)c1cccc(OCC(=O)O)c1)c1cc(OC)c(OC)c(OC)c1 (stereo in doubt; form 1) | 8.2 nM | – | – | –
11 | CC[C@H](C(=O)N1CCCC[C@H]1C(=O)O[C@H](CCc1ccc(OC)c(OC)c1)c1cccc(OCC(=O)O)c1)c1cc(OC)c(OC)c(OC)c1 (stereo in doubt; form 2) | 8.2 nM | – | – | –
12 | CC[C@H](C(=O)N1CCCC[C@H]1C(=O)O[C@H](CCc1ccc(OC)c(OC)c1)c1cccc(OCC(=O)NCCNC(=O)COc2cccc([C@@H](CCc3ccc(OC)c(OC)c3)OC(=O)[C@@H]3CCCCN3C(=O)[C@@H](CC)c3cc(OC)c(OC)c(OC)c3)c2)c1)c1cc(OC)c(OC)c(OC)c1 (stereo in doubt; form 2) [RIMIDUCID] | – | – | 79% | EC50 (HT-1080 [6]): No induction

The next lines start with results.

Row | IC50 [1] | EC50 (HT-1080 [5]) | SMILES | Expression (HT-1080 [3]) | further results
13 | – | 11 nM | CCC(CC)NC(=O)N1CCCC[C@H]1C(=O)O[C@H](CCc1ccc(OC)c(OC)c1)c1cccc(OCC(=O)NCCNC(=O)COc2cccc([C@@H](CCc3ccc(OC)c(OC)c3)OC(=O)[C@@H]3CCCCN3C(=O)NC(CC)CC)c2)c1 | 138% | EC50 (HT-1080 [2]): 19 nM; Expression (HT-1080 [4]): 106%
14 | – | 4 nM | CC[C@H](C(=O)N1CCCC[C@H]1C(=O)O[C@H](CCc1ccc(OC)c(OC)c1)c1cccc(OCC(=O)NCCNC(=O)COc2cccc([C@@H](CCc3ccc(OC)c(OC)c3)OC(=O)[C@@H]3CCCCN3C(=O)[C@@H](CC)c3ccccc3)c2)c1)c1ccccc1 | 100% | EC50 (HT-1080 [2]): 8 nM; Expression (HT-1080 [4]): 100%
15 | – | 6 nM | CC[C@H](C(=O)N1CCCC[C@H]1C(=O)O[C@H](CCc1ccc(OC)c(OC)c1)c1cccc(OCC(=O)NCCNC(=O)COc2cccc([C@@H](CCc3ccc(OC)c(OC)c3)OC(=O)[C@@H]3CCCCN3C(=O)[C@@H](CC)c3ccc4c(c3)OCO4)c2)c1)c1ccc2c(c1)OCO2 | 105% | EC50 (HT-1080 [2]): 9 nM; Expression (HT-1080 [4]): 53%
16 | – | 4 nM | COc1ccc(CC[C@@H](OC(=O)[C@@H]2CCCCN2C(=O)[C@@H](C)c2cc(OC)c(OC)c(OC)c2)c2cccc(OCC(=O)NCCNC(=O)COc3cccc([C@@H](CCc4ccc(OC)c(OC)c4)OC(=O)[C@@H]4CCCCN4C(=O)[C@@H](C)c4cc(OC)c(OC)c(OC)c4)c3)c2)cc1OC | 89% | EC50 (HT-1080 [7]): No induction
17 | – | 177 nM | CCC(C)(C)C(=O)C(=O)N1CCCC[C@H]1C(=O)O[C@H](CCc1ccc(OC)c(OC)c1)c1cccc(OCC(=O)NCCNC(=O)COc2cccc([C@@H](CCc3ccc(OC)c(OC)c3)OC(=O)[C@@H]3CCCCN3C(=O)C(=O)C(C)(C)CC)c2)c1 | 149% | EC50 (HT-1080 [2]): 294 nM; Expression (HT-1080 [4]): 17%
18 | – | 20 nM | COc1ccc(CC[C@@H](OC(=O)[C@@H]2CCCCN2C(=O)Cc2ccccc2)c2cccc(OCC(=O)NCCNC(=O)COc3cccc([C@@H](CCc4ccc(OC)c(OC)c4)OC(=O)[C@@H]4CCCCN4C(=O)Cc4ccccc4)c3)c2)cc1OC | 150% | EC50 (HT-1080 [2]): 10 nM; Expression (HT-1080 [4]): 7%
19 | – | 57 nM | CC[C@H](C(=O)N1CCCC[C@H]1C(=O)O[C@H](CCc1ccccc1)c1cccc(OCC(=O)NCCNC(=O)COc2cccc([C@@H](CCc3ccccc3)OC(=O)[C@@H]3CCCCN3C(=O)[C@@H](CC)c3cc(OC)c(OC)c(OC)c3)c2)c1)c1cc(OC)c(OC)c(OC)c1 | 97% | EC50 (HT-1080 [6]): No induction
20 | – | 3 nM | CC[C@H](C(=O)N1CCCC[C@H]1C(=O)O[C@H](CCc1ccc(OC)c(OC)c1)c1cccc(OCC(=O)NCCNC(=O)COc2cccc([C@@H](CCc3ccc(OC)c(OC)c3)OC(=O)[C@@H]3CCCCN3C(=O)[C@@H](CC)c3cc(OC)c(OC)c(OC)c3)c2)c1)c1cc(OC)c(OC)c(OC)c1 (stereo in doubt; form 1) [RIMIDUCID] | – | –
